For 9 compounds, Ratio, Drug uptake and logP results are on record in ChEMBL document CHEMBL3046143, “Occurrence and distribution of organochlorine pesticides (OCPs) in tomato (Lycopersicon esculentum) crops from organic production” (J Agric Food Chem, 2003).

Counter-ions that a name gives are not always drawn.

Data set [1] in a line: Root bioconcentration factor assessed as compound concentration in tomato plant dry mass to compound concentration in soil dry mass after 1 to 15 days post germination. The procedure, abridged:
(§1)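 Root bioconcentration factor is the mean OCP concentration in tomato roots divided by the mean concentration in bulk soil, both on a dry weight basis. Both matrices were analyzed by GC-ECD with external standard quantification. Period 1 was in a pine-needle-enriched seedbed plot and periods 2–3 in an unamended transplant plot. Soil water content was measured by oven drying at 110 °C.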

Data set [2] deals with Stem. The experiment in a line: Drug uptake in Solanum lycopersicum (tomato) stem after 60 to 151 days post germination by GC-ECD analysis. It is filed as ADME. The procedure, abridged:
(§2)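 Organically grown tomatoes: seeded October 2000 in a pine-needle-enriched plot (period 1), transplanted in November to an unamended plot (periods 2–3), harvested March 2001. Tissues were blender-homogenized and analyzed by GC-ECD on a 30 m SPB-5 capillary column, with helium carrier at 1.5 mL/min. Quantified against external OCP standards as mean ng/g dry wt; LODs were 0.12–0.4 ng/g dry wt; samples were run in duplicate.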

Data set [3] is described as follows: Root bioconcentration factor assessed as compound concentration in tomato plant dry mass to compound concentration in soil dry mass after 16 to 59 days post germination. The procedure, abridged:
as §1

Data set [4] is described as follows: Root bioconcentration factor assessed as compound concentration in tomato plant dry mass to compound concentration in soil dry mass after 60 to 151 days post germination. The method in brief: as §1
Data set [5] deals with Leaf. Kind of data set: Drug uptake in Solanum lycopersicum (tomato) leaves after 1 to 15 days post germination by GC-ECD analysis. It is filed as ADME. The procedure, abridged:
as §2

In data set [6] the test system is Root. Kind of data set: Drug uptake in Solanum lycopersicum (tomato) root after 1 to 15 days post germination by GC-ECD analysis. It counts as ADME. The method in brief:
as §2

For data set [7], the system named is Leaf. The experiment in a line: Drug uptake in Solanum lycopersicum (tomato) leaves after 60 to 151 days post germination by GC-ECD analysis. It counts as ADME. The procedure, abridged:
as §2

The subject of data set [8] is Root. The experiment in a line: Drug uptake in Solanum lycopersicum (tomato) root after 16 to 59 days post germination by GC-ECD analysis. It counts as ADME. The procedure, abridged:
as §2

Data set [9] is described as follows: Octanol-water partition coefficient, log KOW of the compound. It is filed as physicochemical. The conditions noted are these: read-out: log KOW.
Data set [10] deals with Fruit. Kind of data set: Drug uptake in Solanum lycopersicum (tomato) fruit peel after 60 to 151 days post germination by GC-ECD analysis. It is filed as ADME. The procedure, abridged:
as §2

For data set [11], the system named is Fruit. Kind of data set: Drug uptake in Solanum lycopersicum (tomato) fruit flesh after 60 to 151 days post germination by GC-ECD analysis. It counts as ADME. The method in brief: as §2
Data set [12] relates to Leaf. Kind of data set: Drug uptake in Solanum lycopersicum (tomato) leaves after 16 to 59 days post germination by GC-ECD analysis. It is filed as ADME. The procedure, abridged: as §2
Data set [13] relates to Stem. Kind of data set: Drug uptake in Solanum lycopersicum (tomato) stem after 1 to 15 days post germination by GC-ECD analysis. It counts as ADME. The procedure, abridged:
as §2

The subject of data set [14] is Root. Kind of data set: Drug uptake in Solanum lycopersicum (tomato) root after 60 to 151 days post germination by GC-ECD analysis. It is filed as ADME. The method in brief:
as §2

Data set [15] concerns Stem. The experiment in a line: Drug uptake in Solanum lycopersicum (tomato) stem after 16 to 59 days post germination by GC-ECD analysis. It counts as ADME. The procedure, abridged: as §2

Regarding `Cl[C@H]1[C@H](Cl)[C@H](Cl)[C@@H](Cl)[C@H](Cl)[C@H]1Cl` [ALPHA-HEXACHLOROCYCLOHEXANE], the Ratio in data set [1] turned out to be 9.5; in data set [3], 4; in data set [4], 13. The Drug uptake in the data set with Stem [2] is recorded as 1.3 ng/g; in the data set on Leaf [5], 1.2 ng/g; in the data set on Root [6], 1.9 ng/g; in the data set on Leaf [7], 0.6 ng/g; in the data set on Root [8], 0.4 ng/g; with Fruit [10], 1.4 ng/g. Moreover, the Drug uptake with Fruit [11] turned out to be 7.4 ng/g; in the data set with Leaf [12], 0.8 ng/g; in the data set with Stem [13], 1.7 ng/g; in the data set on Root [14] it was 1.3 ng/g; with Stem [15] it was 1.1 ng/g. In data set [9], the logP is less than 4.

In the case of `O=S1(=O)OCC2C(CO1)C1(Cl)C(Cl)=C(Cl)C2(Cl)C1(Cl)Cl` (stereo not given) [ENDOSULFAN SULFATE], the Ratio came out at 9.2 in data set [1], 1.3 in [3] and 4.5 in [4]. The Drug uptake in the data set with Stem [2] came to 82.1 ng/g; in the data set on Leaf [5], 126.5 ng/g; in the data set with Root [6], 151.6 ng/g; in the data set with Leaf [7], 38.2 ng/g; in the data set on Root [8], 21.1 ng/g; in the data set with Fruit [10], 80.6 ng/g. The Drug uptake stood at 305.5 ng/g in the data set with Fruit [11]; 48.2 ng/g with Leaf [12]; 246.9 ng/g in the data set with Stem [13]; 71.4 ng/g in the data set on Root [14]; 99.7 ng/g in the data set with Stem [15]. Besides, the logP in data set [9] is less than 4.

For the compound `Cl[C@H]1[C@H](Cl)[C@@H](Cl)[C@H](Cl)[C@@H](Cl)[C@@H]1Cl` [BETA-HEXACHLOROCYCLOHEXANE], the Ratio was 9.2 in [1], 2.7 in data set [3] and 3 in data set [4]. Besides, the Drug uptake is 2.1 ng/g in the data set on Stem [2]; 4.2 ng/g in the data set with Leaf [5]; 3.7 ng/g in the data set on Root [6]; 1.6 ng/g in the data set on Leaf [7]; 1.1 ng/g with Root [8]; 1.5 ng/g in the data set on Fruit [10]. For the same compound, the Drug uptake in the data set with Fruit [11] stood at 5.4 ng/g; in the data set with Leaf [12] it was 2.2 ng/g; with Stem [13] it was 8.9 ng/g; in the data set with Root [14], 1.2 ng/g; in the data set on Stem [15], 4.2 ng/g. The logP in data set [9] was less than 4.

`Clc1ccc(C(c2ccc(Cl)cc2)C(Cl)(Cl)Cl)cc1` [CHLOROPHENOTHANE]: in data set [1], the Ratio was 2.6. Moreover, the Drug uptake was 6.8 ng/g in the data set on Stem [2]; 8.9 ng/g in the data set on Leaf [5]; 19.2 ng/g in the data set with Root [6]; 2.3 ng/g with Leaf [7]; 2.5 ng/g in the data set on Root [8]; 8.8 ng/g with Fruit [10]. In addition, the Drug uptake with Fruit [11] is 29.2 ng/g; in the data set with Leaf [12], 8.24 ng/g; in the data set with Stem [13], 9.4 ng/g; with Root [14], 7.3 ng/g; in the data set on Stem [15], 10.5 ng/g. For the same compound, the logP in data set [9] was greater than 6.

Take `ClC(Cl)=C(c1ccc(Cl)cc1)c1ccc(Cl)cc1` [DICHLORODIPHENYLDICHLOROETHYLENE]: in [1], the Ratio worked out at 5.3. Besides, the Drug uptake with Stem [2] came to 1.8 ng/g; with Leaf [5], 2.8 ng/g; in the data set with Root [6] it was 9.1 ng/g; with Leaf [7], 6 ng/g; in the data set on Root [8] it was 23.2 ng/g; in the data set with Fruit [10], 3.2 ng/g. Further, the Drug uptake in the data set on Fruit [11] is recorded as 6.4 ng/g; in the data set with Leaf [12] it was 2.2 ng/g; in the data set with Stem [13], 7.4 ng/g; with Root [14] it was 2.4 ng/g; in the data set with Stem [15], 8.6 ng/g.

For the compound `O=S1OC[C@@H]2[C@H](CO1)[C@]1(Cl)C(Cl)=C(Cl)[C@]2(Cl)C1(Cl)Cl` (stereo partly drawn) [BETA-ENDOSULFAN], the Ratio in [1] is 50; in [3] it was 15; in data set [4], 15. Further, the Drug uptake in the data set on Stem [2] was found to be 1.6 ng/g; in the data set on Leaf [5] it was 1.1 ng/g; in the data set with Root [6], 2 ng/g; with Leaf [7], 3.3 ng/g; with Root [8], 0.9 ng/g; with Fruit [10], 10.8 ng/g. Besides, the Drug uptake is 6.6 ng/g in the data set on Fruit [11]; 2.9 ng/g in the data set with Leaf [12]; 1.1 ng/g with Stem [13]; 0.9 ng/g in the data set on Root [14]; 3.2 ng/g in the data set with Stem [15]. Further, the logP in data set [9] is less than 4.

Turning to `O=S1OC[C@@H]2[C@H](CO1)[C@@]1(Cl)C(Cl)=C(Cl)[C@]2(Cl)C1(Cl)Cl` (stereo partly drawn) [ALPHA-ENDOSULFAN], the results for the Ratio in data set [1], in data set [3] and in [4] were 10, 18.6 and 4.3, respectively. Moreover, the Drug uptake in the data set with Stem [2] amounted to 0.9 ng/g; in the data set with Leaf [5], 1 ng/g; with Root [6] it was 0.8 ng/g; in the data set on Leaf [7], 3.5 ng/g; with Root [8], 1.3 ng/g; with Fruit [10], 12.3 ng/g. Further, the Drug uptake in the data set with Fruit [11] is listed as 4.5 ng/g; in the data set on Leaf [12] it was 1.5 ng/g; in the data set on Stem [13], 1.2 ng/g; in the data set on Root [14] it was 0.3 ng/g; in the data set with Stem [15], 0.9 ng/g. Moreover, the logP in data set [9] is less than 4.

`Cl[C@H]1[C@H](Cl)[C@@H](Cl)[C@H](Cl)[C@@H](Cl)[C@H]1Cl` [DELTA-HEXACHLOROCYCLOHEXANE]: the Ratio worked out at 18.5 in [1], 0.7 in data set [3] and 1.5 in [4]. Further, the Drug uptake with Stem [2] was 1.6 ng/g; in the data set with Leaf [5] it was 2.4 ng/g; in the data set on Root [6], 3.7 ng/g; in the data set on Leaf [7], 1.2 ng/g; in the data set on Root [8], 0.8 ng/g; with Fruit [10], 1.4 ng/g. Also, the Drug uptake with Fruit [11] turned out to be 2.3 ng/g; in the data set on Leaf [12], 1.1 ng/g; with Stem [13] it was 4.7 ng/g; in the data set on Root [14], 1.7 ng/g; with Stem [15], 3.6 ng/g. Further, the logP in [9] is less than 4.

`Cl[C@H]1[C@H](Cl)[C@@H](Cl)[C@@H](Cl)[C@H](Cl)[C@H]1Cl` [LINDANE]: the Ratio in data set [1] was found to be 12.3; in [3], 3.9; in [4] it was 3.2. The Drug uptake with Stem [2] was found to be 4.6 ng/g; with Leaf [5], 9.9 ng/g; in the data set with Root [6] it was 16.2 ng/g; with Leaf [7] it was 0.9 ng/g; in the data set with Root [8] it was 4.7 ng/g; in the data set with Fruit [10] it was 2.1 ng/g. Also, the Drug uptake with Fruit [11] is recorded as 14.4 ng/g; with Leaf [12] it was 4 ng/g; in the data set on Stem [13], 27.5 ng/g; in the data set on Root [14], 3.9 ng/g; in the data set with Stem [15] it was 9.4 ng/g. In data set [9], the logP was less than 4.
